Test results reported in PubChem BioAssay.
Activity calls are given as the source filed them.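 The calls were made as follows, unless noted: active = inhibition at or above 50% relative to wild type and mutant plate controls; inactive = inhibition below 50%.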

Experiments:
[1] = inhibitors of TNFa-induced NFkB p65 translocation, primary screen, imaging, HUVEC, MLSMR starter and 10KST1 sets (AID 438;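 active = inhibition above 20% together with a positive visual image hit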;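 also: compound added about 3h40 before a 20 min TNFalpha stimulation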;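 as to inhibition: signal is the nuclear over cytoplasmic p65 intensity ratio per well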); settings: HUVEC TNFa-induced p65 nuclear translocation; cell count: measured here: nuclei count (cytotoxicity indicator), at 2.08 µM; inhibition: at 2 µM, stronger effect = higher value, 0% TNFa-plus-vehicle, 100% no-TNFa wells
[2] = inhibitors of E-selectin induction by TNFa, primary screen, imaging, HUVEC, immunofluorescence, MLSMR starter and 10KST1 sets (AID 487;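 active = visually confirmed hit in the image check and inhibition above 20%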;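 as to inhibition: signal is fraction of cell area covered by stained E-selectin grains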;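 as to nuclei count: 100% = median nuclei count of all wells on the same plate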); settings: HUVEC TNFalpha-induced E-selectin immunofluorescence imaging, at 2 µM; inhibition: stronger effect = higher value; nuclei count: measured here: cell number, toxicity
[3] = DUSP6 inhibitors restoring Erk phosphorylation by chemical complementation, primary imaging in DUSP6-transfected HeLa (AID 609;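 active = compounds giving at least 50% inhibition in the cell-based MKP-3 phosphatase rescue imaging test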;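 as to inhibition: phospho-Erk level distribution per well compared with pooled transfected vehicle control wells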); settings: HeLa MKP-3 transfected, phospho-Erk imaging KS statistic, at 10 µM, cells stimulated with TPA for 15 min
[4] = target: Dual specificity protein phosphatase 6 (Homo sapiens) (UniProt Q16828); assay: as above; settings: HeLa MKP-3 transfected, phospho-Erk imaging KS statistic; at 10 µM; stronger effect = higher value; cells stimulated with TPA for 15 min
[5] = target: Voltage-gated potassium channel subunit beta-2 (Rattus norvegicus) (UniProt P62483); assay: KvBeta enzyme negative modulators, primary screen, biochemical, NADPH fluorescence (AID 622;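 active = fluorescence slope higher than the sample average by over 3 SD, cut at about -0.22 in these data, passing the limit was not always enough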;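 also: slope of raw intensity against log time taken from 70 to 1610 s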); settings: recombinant KvBeta, 4-cyanobenzaldehyde reduction, at 10 µM, stronger effect = higher value
[6] = target: Voltage-gated potassium channel subunit beta-2 (Rattus norvegicus) (UniProt P62483); assay: KvBeta positive modulators, primary screen, biochemical, NADPH fluorescence (AID 623;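 active = NADPH fluorescence slope more negative than the mean of all samples by about 3 SD, 99.7% confidence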;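 also: fluorescence intensity change per second fitted from 20 to 320 s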); settings: Recombinant KvBeta, NADPH fluorescence decrease slope, 10 min; at 10 µM; stronger effect = lower value
[7] = target: Muscarinic acetylcholine receptor M4 (Homo sapiens) (UniProt P08173); assay: compounds altering M4/GIRK thallium flux, either direction, primary screen, M4 allosteric agonist project, cell-based, HEK293 M4/GIRK, BTC-AM (AID 625;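 active = fluorescence slope after compound addition differing from the mean of all tested samples at 99.7% confidence, mostly higher but some lower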;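 also: thallium influx through GIRK channels coupled to M4 in HEK293 cells with BTC-AM dye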); settings: at 10 µM, actives lie on both sides
How it was run: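 Assay system: HEK293 cells with M4 receptor and GIRK channels / Controls: carbachol and DMSO controls / Schedule: 1 h dye loading, 2 min kinetic read / Technique: kinetic fluorescence with BTC-AM dye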

[8] = inhibitors of larval lipid processing in zebrafish, primary screen, whole organism, PED6 fluorescence, gall bladder and intestine (AID 686;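 active = a full or partial loss of lipid-probe fluorescence in the fish gall bladder, intestine or both, judged by eye; inactive = no fluorescence loss, or compound toxic to the fish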;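 also: larvae 5 to 7 days old with five fish per well; signal comes from phospholipase A2 cleavage of quenched PED6 carried via bile; overnight exposure to compound and PED6 before scoring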); settings: Zebrafish larvae PED6 lipid processing, fluorescence scoring; screened at 20 µM (by protocol)
How it was run: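 Doses: 20 µM single dose. Test system: live zebrafish larvae aged 5-7 days, whole organism. Quantity: five larvae per well. Measured by: By-eye fluorescence microscopy. Reagent: ingested quenched lipid PED6 at 100 nM. Read-out: visual per-well fluorescence inhibition score. Times: overnight exposure of larvae to compound plus PED6.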

[9] = inhibitors of Chlamydomonas gravitaxis, primary screen, whole organism, Chlamydomonas reinhardtii, WT vs cilia-less mutant, absorbance, 96-well (AID 463189); settings: OD600 absorbance, 2 days, at 10 µM, stronger effect = higher value;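 also: 0% = wild type cc124 cells in DMSO and 100% = ciliumless bld1 mutant cells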
[10] = measured here: cell density z-score
[11] = measured here: nuclear c-Myc green intensity z-score
[12] = measured here: nuclear pErk red intensity z-score, stronger effect = higher value

Chain of Dual specificity protein phosphatase 6 (Homo sapiens) (Q16828 whole entry, looked up): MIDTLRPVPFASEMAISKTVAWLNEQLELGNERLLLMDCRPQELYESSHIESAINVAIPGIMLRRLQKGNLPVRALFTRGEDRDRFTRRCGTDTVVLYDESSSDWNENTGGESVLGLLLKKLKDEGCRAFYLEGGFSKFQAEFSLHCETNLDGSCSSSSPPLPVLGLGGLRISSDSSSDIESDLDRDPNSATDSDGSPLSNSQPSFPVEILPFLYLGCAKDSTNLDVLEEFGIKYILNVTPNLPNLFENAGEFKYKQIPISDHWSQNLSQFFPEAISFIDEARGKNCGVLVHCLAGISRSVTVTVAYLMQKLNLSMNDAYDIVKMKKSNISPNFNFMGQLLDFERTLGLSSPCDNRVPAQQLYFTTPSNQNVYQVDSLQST
Chain of Muscarinic acetylcholine receptor M4 (Homo sapiens) (P08173 whole entry, looked up): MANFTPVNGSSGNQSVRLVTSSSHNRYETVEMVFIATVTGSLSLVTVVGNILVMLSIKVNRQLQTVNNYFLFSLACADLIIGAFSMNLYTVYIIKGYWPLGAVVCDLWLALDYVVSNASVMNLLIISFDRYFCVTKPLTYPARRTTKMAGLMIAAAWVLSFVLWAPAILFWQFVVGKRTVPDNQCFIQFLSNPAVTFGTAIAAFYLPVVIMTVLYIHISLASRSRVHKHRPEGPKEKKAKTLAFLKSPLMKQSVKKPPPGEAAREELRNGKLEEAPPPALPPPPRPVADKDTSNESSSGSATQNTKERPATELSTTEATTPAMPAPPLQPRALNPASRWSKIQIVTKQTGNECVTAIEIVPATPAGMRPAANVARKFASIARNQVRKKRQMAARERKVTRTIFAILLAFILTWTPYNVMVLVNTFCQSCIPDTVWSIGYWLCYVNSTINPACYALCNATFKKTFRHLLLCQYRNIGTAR
Chain of Voltage-gated potassium channel subunit beta-2 (Rattus norvegicus) (P62483 whole entry, looked up): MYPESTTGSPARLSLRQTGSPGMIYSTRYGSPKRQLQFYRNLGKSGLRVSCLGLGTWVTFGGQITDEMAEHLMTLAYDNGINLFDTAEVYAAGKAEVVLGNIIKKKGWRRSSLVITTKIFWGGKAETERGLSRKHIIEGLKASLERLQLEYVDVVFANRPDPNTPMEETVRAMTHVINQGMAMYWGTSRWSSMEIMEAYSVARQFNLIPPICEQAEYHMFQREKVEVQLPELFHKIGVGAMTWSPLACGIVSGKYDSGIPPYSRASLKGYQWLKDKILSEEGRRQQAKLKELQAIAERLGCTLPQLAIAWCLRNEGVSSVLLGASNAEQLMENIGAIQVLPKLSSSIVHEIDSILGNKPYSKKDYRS

SMILES | cell count [1] | inhibition [1] | inhibition [2] | nuclei count [2] [%] | z-score [3, 10] | z-score [3, 11] | z-score [3, 12] | inhibition [4] | fluorescence slope [5] | NADPH fluorescence slope [6] | fluorescence slope [7] | outcome [8] | inhibition [9]
CC(=O)Oc1ccc2c(C)cc(=O)[nH]c2c1 | 666 | -2% (inactive) | -13% (inactive) | 99.4 | -0.72 | 0.616 | 0.878 | 5.95% (inactive) | -0.502 (inactive) | -0.000195 (active) | 0.00681 (inactive) | inactive | 22.8% (inactive)
Cc1ccc(OCC(=O)N(C)CCc2ccccn2)cc1 | 475 | -5.5% (inactive) | -175% (inactive) | 159 | -0.678 | -1.49 | 1.57 | -2.29% (inactive) | -0.433 (inactive) | -5.2e-05 (inactive) | 0.00557 (inactive) | inactive | 7.87% (inactive)
NC(=O)C(c1ccccc1)C1CCCC1 (stereo unspecified) | 603 | -8.2% (inactive) | -33.8% (inactive) | 113 | 1.58 | -0.32 | -0.629 | -3.95% (inactive) | -0.409 (inactive) | -4.8e-05 (inactive) | 0.00443 (inactive) | inactive | -3.81% (inactive)
O=C(Nc1ccccc1)c1cc(N2CCOCC2)nc2ccccc12 | 667 | -1.5% (inactive) | -114% (inactive) | 149 | 1.08 | 1.33 | -0.63 | 6.51% (inactive) | -0.419 (inactive) | -6.8e-05 (inactive) | 0.00579 (inactive) | inactive | -0.488% (inactive)
CC1(C)Cc2[nH]c(=S)c(C#N)cc2CO1 | 531 | -11.7% (inactive) | -90.9% (inactive) | 118 | 0.165 | 0.751 | -0.483 | -5.81% (inactive) | -0.459 (inactive) | -0.000113 (inactive) | 0.0062 (inactive) | inactive | -14% (inactive)
c1ccc(-n2c(Cc3cccnc3)nc3cnccc32)cc1 | 581 | -2.4% (inactive) | 48.6% (inactive) | 107 | -0.422 | -1.1 | -1.28 | -6.48% (inactive) | -0.468 (inactive) | -5.8e-05 (inactive) | 0.00562 (inactive) | inactive | 1.93% (inactive)
O=C1c2ccccc2C(=O)N1CC1c2ccccc2CCN1C(=O)N1CCOCC1 (stereo unspecified) | 775 | -4.1% (inactive) | -16.4% (inactive) | 202 | 0.51 | 1.63 | 0.969 | 1.98% (inactive) | -0.485 (inactive) | -4.9e-05 (inactive) | 0.0053 (inactive) | inactive | -3.71% (inactive)
COc1ccc(-n2ncc3c(N4CCC(C(N)=O)CC4)ncnc32)cc1 | 602 | -18.6% (inactive) | -114% (inactive) | 159 | 0.0865 | 1.24 | -0.312 | 13.4% (inactive) | -0.385 (inactive) | -6.8e-05 (inactive) | 0.00675 (inactive) | inactive | -0.327% (inactive)
CCC(=O)Nc1ccc(-c2nnc(-c3ccccc3)o2)cc1 | 647 | 1.6% (inactive) | 18.6% (inactive) | 89.6 | 1.36 | -0.514 | 1.06 | 1.63% (inactive) | -0.444 (inactive) | -8.1e-05 (inactive) | 0.00653 (inactive) | inactive | 30.3% (inactive)
Cc1cc(C)c(S(=O)(=O)O)c(C)n1 | 533 | -13.8% (inactive) | 6.7% (inactive) | 203 | -0.302 | 0.575 | 0.985 | -5.95% (inactive) | -0.393 (inactive) | -4.7e-05 (inactive) | 0.00523 (inactive) | inactive | -7.08% (inactive)
CC(C)CNC(=O)c1c(N)n(/N=C/c2cccnc2)c2nc3ccccc3nc12 | 412 | -2.8% (inactive) | -18% (inactive) | 105 | 1.93 | -1.56 | -0.113 | 17.7% (inactive) | -0.347 (inactive) | 4.3e-06 (inactive) | 0.00594 (inactive) | inactive | 35.6% (inactive)
COCCNc1oc(-c2ccc(F)cc2)nc1C#N | 631 | -8.1% (inactive) | -48.8% (inactive) | 162 | 1.98 | -0.407 | 1.1 | 24% (inactive) | -0.446 (inactive) | -6.5e-05 (inactive) | 0.00617 (inactive) | inactive | -8.51% (inactive)
COCCCn1c(C)nc2c(c1=O)c1nc3ccccc3nc1n2CCc1ccccc1 | 709 | 4.3% (inactive) | 18.7% (inactive) | 162 | -0.739 | -0.364 | -0.291 | -9.53% (inactive) | -0.341 (inactive) | -5.1e-05 (inactive) | 0.00467 (inactive) | inactive | 8.3% (inactive)
CCOc1ccccc1C(=O)NCCCCCC(=O)O | 421 | -9.4% (inactive) | -419% (inactive) | 193 | 0.279 | -0.756 | 0.2 | 1.42% (inactive) | -0.472 (inactive) | -9.6e-05 (inactive) | 0.00537 (inactive) | inactive | 0.493% (inactive)
CC(C)c1nc2n[nH]c(N)c2c2c1CCCC2 | 576 | 2.1% (inactive) | -38.2% (inactive) | 148 | -0.386 | 1.02 | -1.27 | 7.21% (inactive) | -0.465 (inactive) | -8.5e-05 (inactive) | 0.00509 (inactive) | inactive | -2.96% (inactive)
CC12CCC(=O)N1c1c(sc3nc(N4CCOCC4)c4c(c13)CCCC4)C(=O)N2 (stereo unspecified) | 363 | 1.4% (inactive) | -105% (inactive) | 122 | -0.444 | 1.24 | 0.642 | 5.42% (inactive) | -0.316 (inactive) | -5.5e-05 (inactive) | 0.00445 (inactive) | inactive | 26.7% (inactive)
COc1ccc(Nc2cc(C)nc(-n3nc(C)cc3C)n2)cc1 | 454 | 12% (inactive) | -182% (inactive) | 127 | -0.499 | -0.357 | -1.13 | -3.95% (inactive) | -0.427 (inactive) | -2.8e-05 (inactive) | 0.00507 (inactive) | inactive | 45% (inactive)
CCOC(=O)Oc1ccc2c(c1)C(C)=CC(C)(C)N2C(=O)OCC | 618 | 2.2% (inactive) | -42% (inactive) | 115 | 1.01 | 0.72 | 0.465 | -13.3% (inactive) | -0.433 (inactive) | -4.7e-05 (inactive) | 0.00572 (inactive) | inactive | -7.72% (inactive)
COc1cccc(OC)c1C(=O)Nc1nc2ccc(S(C)(=O)=O)cc2s1 | 388 | -2.4% (inactive) | -8.7% (inactive) | 109 | 0.854 | 0.658 | -1.02 | 6.04% (inactive) | -0.409 (inactive) | -1e-05 (inactive) | 0.00408 (inactive) | inactive | 19.4% (inactive)
CCCC(=O)Nc1nn(CCC)c2nc3ccccc3cc12 | 632 | -8.1% (inactive) | 7.7% (inactive) | 142 | -0.342 | -1.58 | 0.919 | 2.71% (inactive) | -0.481 (inactive) | -6.7e-05 (inactive) | 0.00673 (inactive) | inactive | 6.78% (inactive)
CNc1oc(-c2cccs2)nc1C#N | 683 | -0.7% (inactive) | -2.1% (inactive) | 144 | 0.965 | 0.294 | 0.102 | 1.63% (inactive) | -0.0289 (inactive) | -2.3e-05 (inactive) | 0.00668 (inactive) | inactive | 7.4% (inactive)
O=C(COc1ccc(F)cc1)OCCN1CCOCC1 | 565 | -8.9% (inactive) | -82.4% (inactive) | 135 | -1.31 | 0.0144 | 2.07 | -10.6% (inactive) | -0.449 (inactive) | -0.000116 (inactive) | 0.00404 (inactive) | inactive | -2.61% (inactive)
CCOC(=O)NC(Nc1sc2c(c1C(=O)OC)CCN(C)C2)(C(F)(F)F)C(F)(F)F | 614 | 3.1% (inactive) | -20.8% (inactive) | 89.6 | 0.751 | -0.407 | -0.601 | 16.5% (inactive) | -0.501 (inactive) | -3.3e-05 (inactive) | 0.00619 (inactive) | inactive | 36.6% (inactive)
CNc1oc(-c2ccccc2Cl)nc1C#N | 368 | 4.3% (inactive) | 23.8% (inactive) | 79.3 | 0.949 | -0.665 | 0.059 | 3.56% (inactive) | -0.594 (inactive) | -4.5e-05 (inactive) | 0.00508 (inactive) | active; weak signal in gallbladder and intestine | 19.9% (inactive)
CC(NC(=O)Nc1cccnc1)(C(F)(F)F)C(F)(F)F | 706 | -5.1% (inactive) | -177% (inactive) | 184 | 0.533 | -0.524 | 0.0759 | 7.93% (inactive) | -0.454 (inactive) | -0.000301 (inactive) | 0.00556 (inactive) | inactive | 0.542% (inactive)
CCc1nc(NCC2CCCO2)c(C#N)c2c1COC(C)(C)C2 (stereo unspecified) | 550 | -12.7% (inactive) | 2% (inactive) | 127 | -0.137 | -0.0587 | 0.863 | 1.9e-07% (inactive) | -0.316 (inactive) | -4e-05 (inactive) | 0.00695 (inactive) | inactive | -12.9% (inactive)
Cc1nn(C)cc1/C=N/n1nnnc1N | 680 | -10.2% (inactive) | -45.8% (inactive) | 155 | 0.00474 | -1.39 | 0.944 | 4.37% (inactive) | -0.487 (inactive) | -3.8e-05 (inactive) | 0.00512 (inactive) | inactive | 11.8% (inactive)
